Measurements gathered from unrelated publications.
Compare with care: the assays were run in different laboratories.
AMY2: Pancreatic alpha-amylase (AMY2, Sus scrofa, UniProt P00690)
SIRT2: NAD-dependent protein deacetylase sirtuin-2 (SIRT2, Homo sapiens, UniProt Q8IXJ6)
HSD11B2: 11-beta-hydroxysteroid dehydrogenase type 2 (HSD11B2, Homo sapiens, UniProt P80365)

| SMILES | target | read-out | mode | technique | concentration | notes | inhibition [%] |
| --- | --- | --- | --- | --- | --- | --- | --- |
| CCCN(O)N=Nc1ccc(S(=O)(=O)Nc2cc(C)on2)cc1 | AMY2 | enzyme activity | inhibitor |  | 60 µg/mL |  | 21.1 |
| CCOCCOCCNC(=S)NCCCC[C@H](NS(C)(=O)=O)C(=O)N[C@H](C)C(=O)N[C@@H](CCCNC(=N)N)C(N)=O | SIRT2 | enzyme activity | inhibitor |  | 100 µM |  | 16 |
| CCN(O)N=Nc1ccc(S(=O)(=O)Nc2nccs2)cc1 | AMY2 | enzyme activity | inhibitor |  | 300 µg/mL |  | 63.2 |
| O=C(NC1CCC1)[C@H](Cc1c[nH]c2ccccc12)NC(=O)[C@H](CCCCNC(=S)NCCn1nn[nH]c1=O)NS(=O)(=O)c1cccc(F)c1 | SIRT2 | enzyme activity | inhibitor |  | 100 µM |  | 8 |
| O=C(O)CN1CCN(CC(=O)O)CCN(CC(=O)O)CC1 | Hydroxyacylglutathione hydrolase, mitochondrial (Homo sapiens, UniProt Q16775) | cell-free assay |  |  | 500 µM |  | 5.98 |
| CCCCCCCCCCCCCC(=O)NNCCC[C@H](NC(=O)OCc1ccccc1)C(=O)N[C@@H](Cc1c[nH]c2ccccc12)C(=O)NC(C)C | SIRT2 | enzyme activity | inhibitor |  | 100 µM |  | 19 |
| C=C(CC)C(=O)c1ccc(OCC(=O)O)c(Cl)c1Cl | HSD11B2 | enzyme activity | inhibitor |  | 20 µM | lysate | < 40 |
| COc1cc(C=CC(=O)CC(c2ccc([N+](=O)[O-])cc2)n2ccnc2)ccc1O (stereo not drawn) | AMY2 | enzyme activity | inhibitor | absorbance | 5 µg/mL |  | 75.6 |
| C[C@H]1O[C@H](O[C@H]2[C@H](O)[C@@H](O)[C@@H](O[C@H]3[C@H](O)[C@@H](O)C(O)O[C@@H]3CO)O[C@@H]2CO)[C@H](O)[C@@H](O)[C@@H]1N[C@H]1C=C(CO)[C@@H](O)[C@H](O)[C@H]1O (stereo partly drawn) | AMY2 | enzyme activity | inhibitor |  | 150 µg/mL |  | 84.7 |
| CCC(C)(C)C(=O)O[C@H]1C[C@@H](C)C=C2C=C[C@H](C)[C@H](CC[C@@H]3C[C@@H](O)CC(=O)O3)[C@H]21 | HSD11B2 | enzyme activity | inhibitor |  | 20 µM | lysate | < 40 |
| Cc1ccc(N(O)N=Nc2ccc(S(=O)(=O)Nc3onc(C)c3C)cc2)cc1 | AMY2 | enzyme activity | inhibitor |  | 180 µg/mL |  | 42.1 |
| COc1cc(C=CC(=O)CC(c2ccc(N(C)C)cc2)n2ccnc2)ccc1O (stereo not drawn) | AMY2 | enzyme activity | inhibitor | absorbance | 5 µg/mL |  | 77 |
| CCCCCCCCCCCCNC(=O)CCCCC[C@H](NC(=O)OCc1ccccc1)C(=O)N[C@@H](Cc1c[nH]c2ccccc12)C(=O)NC(C)C | SIRT2 | enzyme activity | inhibitor |  | 100 µM |  | 29 |
| Cc1cccc(N(O)N=Nc2ccc(S(=O)(=O)Nc3onc(C)c3C)cc2)c1 | AMY2 | enzyme activity | inhibitor |  | 240 µg/mL |  | 52.6 |
| CCCC(=S)NCCCC[C@H](NS(C)(=O)=O)C(=O)N[C@H](C)C(=O)N[C@@H](CCCNC(=N)N)C(N)=O | SIRT2 | enzyme activity | inhibitor |  | 10 µM |  | 31 |
| Cn1c(CNC(=S)NCCCC[C@H](NS(=O)(=O)c2cccc(F)c2)C(=O)N[C@@H](Cc2c[nH]c3ccccc23)C(=O)NC2CCC2)n[nH]c1=S | SIRT2 | enzyme activity | inhibitor |  | 30 µM |  | 43 |
| Oc1cccc(Nc2nc(-c3ccc(F)cc3F)cs2)c1 | Amine oxidase [flavin-containing] A (Maoa, Rattus norvegicus, UniProt P21396) | cell-free assay |  |  | 10 µM |  | 14.4 |
| COc1cc(C=Cc2cc(-c3ccccc3)nc(O)n2)ccc1O | AMY2 | enzyme activity | inhibitor | absorbance | 2.5 µg/mL |  | 66.3 |
| CN1CC(Oc2cnc(C#N)cc2-c2ccn3nc(NC(=O)C4CC4)cc3c2)C1 | Receptor-interacting serine/threonine-protein kinase 1 (RIPK1, Homo sapiens, UniProt Q13546) | enzyme activity | inhibitor |  | 1 µM |  | -4 |
| Cc1cc(NS(=O)(=O)c2ccc(N=NN(O)c3ccccc3)cc2)no1 | AMY2 | enzyme activity | inhibitor |  | 180 µg/mL |  | 52.6 |
| COc1cc(C=Cc2cc(-c3ccc(N(C)C)cc3)nc(O)n2)ccc1O | AMY2 | enzyme activity | inhibitor | absorbance | 10 µg/mL |  | 82.6 |
